Active and inactive are the calls of the source. The rule behind the calls is not given here. Some results are limits rather than exact numbers.

Assay [1] addresses Nuclear factor NF-kappa-B complex (Homo sapiens) (UniProt Q00653+P19838+Q04206). The experiment in a line: Inhibition of TNF-alpha-induced NF-kappaB activity in HEK293 cells after 6 hrs by luciferase reporter gene assay. It counts as cell-based.
Assay [2] addresses T1, Nitric oxide synthase, inducible (Mus musculus) (UniProt P29477).
T1 sequence (whole entry): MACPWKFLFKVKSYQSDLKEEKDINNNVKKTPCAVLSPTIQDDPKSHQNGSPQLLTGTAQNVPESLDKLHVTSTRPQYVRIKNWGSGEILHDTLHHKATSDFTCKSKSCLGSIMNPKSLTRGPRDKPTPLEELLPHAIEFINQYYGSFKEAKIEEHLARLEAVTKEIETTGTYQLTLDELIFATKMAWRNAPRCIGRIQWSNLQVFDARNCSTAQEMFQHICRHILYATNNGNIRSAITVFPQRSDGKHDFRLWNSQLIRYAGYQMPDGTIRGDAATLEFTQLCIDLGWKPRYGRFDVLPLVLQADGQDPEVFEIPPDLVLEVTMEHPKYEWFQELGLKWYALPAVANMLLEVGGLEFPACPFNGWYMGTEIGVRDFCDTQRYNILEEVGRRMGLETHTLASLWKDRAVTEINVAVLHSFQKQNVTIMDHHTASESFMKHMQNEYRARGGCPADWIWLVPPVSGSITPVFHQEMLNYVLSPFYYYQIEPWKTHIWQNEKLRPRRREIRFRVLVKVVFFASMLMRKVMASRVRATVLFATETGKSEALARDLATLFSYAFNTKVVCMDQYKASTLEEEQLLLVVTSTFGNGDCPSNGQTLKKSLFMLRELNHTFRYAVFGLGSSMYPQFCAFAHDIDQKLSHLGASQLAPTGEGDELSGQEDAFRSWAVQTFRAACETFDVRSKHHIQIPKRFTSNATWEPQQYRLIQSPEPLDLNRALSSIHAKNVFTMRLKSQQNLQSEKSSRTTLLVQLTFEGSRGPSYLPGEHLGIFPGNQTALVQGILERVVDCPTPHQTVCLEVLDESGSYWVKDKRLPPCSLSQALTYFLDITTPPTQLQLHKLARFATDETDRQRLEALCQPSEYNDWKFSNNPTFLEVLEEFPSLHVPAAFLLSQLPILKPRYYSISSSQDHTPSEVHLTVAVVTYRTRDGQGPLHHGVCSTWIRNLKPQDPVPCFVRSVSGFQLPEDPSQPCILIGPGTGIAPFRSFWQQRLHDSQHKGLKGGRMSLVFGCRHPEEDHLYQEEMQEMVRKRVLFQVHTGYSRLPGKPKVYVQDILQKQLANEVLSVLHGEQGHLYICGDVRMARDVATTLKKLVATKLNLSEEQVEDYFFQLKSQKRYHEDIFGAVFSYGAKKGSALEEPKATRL
The experiment in a line: Inhibition of LPS-induced iNOS activity in mouse RAW264.7 cells after 24 hrs. Type of assay: cell-based.

The target of assay [3] is T2, Aromatase (Homo sapiens, UniProt P11511).
T2 sequence (P11511 whole entry): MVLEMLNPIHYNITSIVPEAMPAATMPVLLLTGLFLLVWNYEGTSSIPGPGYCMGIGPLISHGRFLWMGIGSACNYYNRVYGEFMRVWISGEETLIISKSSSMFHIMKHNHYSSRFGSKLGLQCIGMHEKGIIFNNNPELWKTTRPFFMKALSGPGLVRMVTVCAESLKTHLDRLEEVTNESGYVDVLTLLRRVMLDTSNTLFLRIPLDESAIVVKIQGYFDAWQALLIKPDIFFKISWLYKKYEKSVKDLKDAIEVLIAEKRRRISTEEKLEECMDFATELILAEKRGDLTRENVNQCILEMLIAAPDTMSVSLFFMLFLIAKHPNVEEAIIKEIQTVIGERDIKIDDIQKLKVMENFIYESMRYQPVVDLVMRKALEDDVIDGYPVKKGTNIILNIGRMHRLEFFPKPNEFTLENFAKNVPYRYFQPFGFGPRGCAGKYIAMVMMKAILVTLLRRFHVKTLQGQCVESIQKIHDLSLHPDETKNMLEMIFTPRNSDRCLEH
In words: Inhibition of aromatase (unknown origin) using dibenzylfluorescein substrate at 50 uM after 24 hrs by fluorescence assay.

Assay [4] concerns the target Beta-secretase 1 (Homo sapiens) (UniProt P56817). In words: Inhibition of BACE1 (unknown origin) assessed as proteolytic cleavage of amyloid precursor protein after 16 hrs at < 100 uM by chemiluminescence assay.
For assay [5], the target named is T2, Aromatase. The experiment in a line: Inhibition of aromatase (unknown origin) using dibenzylfluorescein substrate after 24 hrs by fluorescence assay.
Assay [6] deals with NAD(P)H dehydrogenase [quinone] 1 (Mus musculus) (UniProt Q64669). The experiment in a line: Induction of quinone reductase 1 in mouse Hepa-1c1c7 cells after 48 hrs by MTT assay. Type of assay: cell-based. The essentials:
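QR1 induction measured in cultured murine Hepa 1c1c7 hepatoma cells. Potency is expressed as the CD value, the test-compound concentration needed to double QR1 enzymatic activity.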

Nuclear factor NF-kappa-B complex (Homo sapiens), sequence (P19838 whole entry, looked up): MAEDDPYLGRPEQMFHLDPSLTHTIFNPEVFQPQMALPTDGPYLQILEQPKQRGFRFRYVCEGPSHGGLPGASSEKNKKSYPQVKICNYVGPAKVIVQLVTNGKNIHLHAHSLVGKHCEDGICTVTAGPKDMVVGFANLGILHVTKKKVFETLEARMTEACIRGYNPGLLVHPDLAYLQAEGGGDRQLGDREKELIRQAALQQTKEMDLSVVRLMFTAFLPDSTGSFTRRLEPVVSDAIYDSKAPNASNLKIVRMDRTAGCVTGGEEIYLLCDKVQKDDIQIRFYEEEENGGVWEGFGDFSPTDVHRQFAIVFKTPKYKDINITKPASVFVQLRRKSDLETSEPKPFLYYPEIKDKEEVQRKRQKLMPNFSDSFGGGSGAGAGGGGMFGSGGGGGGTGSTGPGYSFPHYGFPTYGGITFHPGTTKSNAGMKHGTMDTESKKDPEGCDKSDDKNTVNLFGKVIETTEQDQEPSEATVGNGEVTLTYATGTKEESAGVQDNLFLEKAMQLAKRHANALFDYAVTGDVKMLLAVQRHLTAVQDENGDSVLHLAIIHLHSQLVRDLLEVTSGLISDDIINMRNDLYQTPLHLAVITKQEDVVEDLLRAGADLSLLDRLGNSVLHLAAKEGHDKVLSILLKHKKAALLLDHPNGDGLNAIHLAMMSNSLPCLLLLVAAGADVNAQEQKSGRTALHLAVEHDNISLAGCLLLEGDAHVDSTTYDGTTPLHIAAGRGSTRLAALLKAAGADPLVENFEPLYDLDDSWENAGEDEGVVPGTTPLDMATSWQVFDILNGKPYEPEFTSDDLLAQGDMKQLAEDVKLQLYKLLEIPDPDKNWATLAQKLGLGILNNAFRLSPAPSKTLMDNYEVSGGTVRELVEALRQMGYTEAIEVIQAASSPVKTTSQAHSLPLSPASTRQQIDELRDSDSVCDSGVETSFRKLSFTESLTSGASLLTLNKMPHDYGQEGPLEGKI
Nuclear factor NF-kappa-B complex (Homo sapiens), sequence (Q00653 whole entry, looked up): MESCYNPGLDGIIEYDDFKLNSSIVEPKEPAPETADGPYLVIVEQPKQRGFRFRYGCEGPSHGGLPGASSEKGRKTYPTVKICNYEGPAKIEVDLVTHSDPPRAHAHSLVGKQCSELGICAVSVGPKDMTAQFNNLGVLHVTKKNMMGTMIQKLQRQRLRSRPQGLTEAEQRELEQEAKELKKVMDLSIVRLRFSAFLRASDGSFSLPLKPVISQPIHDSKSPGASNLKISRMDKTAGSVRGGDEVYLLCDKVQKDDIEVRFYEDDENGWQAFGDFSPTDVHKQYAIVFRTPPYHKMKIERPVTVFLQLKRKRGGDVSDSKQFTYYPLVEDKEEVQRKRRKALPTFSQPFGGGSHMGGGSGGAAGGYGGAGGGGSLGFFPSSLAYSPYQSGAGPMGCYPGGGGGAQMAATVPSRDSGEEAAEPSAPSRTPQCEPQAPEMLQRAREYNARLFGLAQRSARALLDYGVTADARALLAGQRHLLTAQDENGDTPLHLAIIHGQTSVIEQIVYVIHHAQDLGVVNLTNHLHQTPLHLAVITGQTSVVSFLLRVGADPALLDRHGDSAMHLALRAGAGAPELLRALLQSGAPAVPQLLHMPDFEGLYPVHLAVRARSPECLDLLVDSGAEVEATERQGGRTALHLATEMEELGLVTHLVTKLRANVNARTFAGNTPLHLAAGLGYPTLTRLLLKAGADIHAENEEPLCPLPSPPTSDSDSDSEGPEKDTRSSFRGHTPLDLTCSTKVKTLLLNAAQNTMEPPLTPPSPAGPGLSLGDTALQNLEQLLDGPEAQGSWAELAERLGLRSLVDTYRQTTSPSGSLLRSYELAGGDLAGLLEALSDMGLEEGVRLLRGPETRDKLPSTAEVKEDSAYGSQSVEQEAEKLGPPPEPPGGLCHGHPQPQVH
Nuclear factor NF-kappa-B complex (Homo sapiens), sequence (Q04206 whole entry, looked up): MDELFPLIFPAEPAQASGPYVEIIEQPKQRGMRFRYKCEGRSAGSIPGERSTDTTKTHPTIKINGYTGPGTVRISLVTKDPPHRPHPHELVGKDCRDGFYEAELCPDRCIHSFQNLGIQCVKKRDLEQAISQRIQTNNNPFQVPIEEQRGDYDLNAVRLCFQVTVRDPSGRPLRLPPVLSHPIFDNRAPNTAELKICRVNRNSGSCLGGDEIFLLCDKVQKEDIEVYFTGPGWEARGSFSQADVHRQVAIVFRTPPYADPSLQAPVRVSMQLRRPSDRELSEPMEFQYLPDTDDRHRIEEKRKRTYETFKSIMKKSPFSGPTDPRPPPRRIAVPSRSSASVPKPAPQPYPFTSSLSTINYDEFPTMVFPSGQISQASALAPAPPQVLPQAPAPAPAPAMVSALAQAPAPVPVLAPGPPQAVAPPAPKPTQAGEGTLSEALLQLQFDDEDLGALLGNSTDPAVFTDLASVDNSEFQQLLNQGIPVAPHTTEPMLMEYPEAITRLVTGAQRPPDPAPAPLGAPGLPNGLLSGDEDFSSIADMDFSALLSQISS
Beta-secretase 1 (Homo sapiens), sequence (P56817 whole entry): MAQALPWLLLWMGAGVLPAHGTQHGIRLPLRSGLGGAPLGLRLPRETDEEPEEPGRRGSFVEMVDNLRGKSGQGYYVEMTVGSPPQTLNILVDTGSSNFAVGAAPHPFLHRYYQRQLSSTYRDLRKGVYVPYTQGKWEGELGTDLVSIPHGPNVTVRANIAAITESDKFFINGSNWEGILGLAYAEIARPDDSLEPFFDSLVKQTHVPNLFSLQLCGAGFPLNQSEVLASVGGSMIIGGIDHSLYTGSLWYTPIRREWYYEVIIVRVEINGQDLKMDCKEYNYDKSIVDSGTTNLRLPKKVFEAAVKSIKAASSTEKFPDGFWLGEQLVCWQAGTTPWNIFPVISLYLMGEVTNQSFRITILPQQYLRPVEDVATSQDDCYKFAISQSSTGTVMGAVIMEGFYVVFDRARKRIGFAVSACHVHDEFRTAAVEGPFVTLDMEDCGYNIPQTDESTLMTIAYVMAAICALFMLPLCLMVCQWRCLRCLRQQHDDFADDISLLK
NAD(P)H dehydrogenase [quinone] 1 (Mus musculus), sequence (Q64669 whole entry): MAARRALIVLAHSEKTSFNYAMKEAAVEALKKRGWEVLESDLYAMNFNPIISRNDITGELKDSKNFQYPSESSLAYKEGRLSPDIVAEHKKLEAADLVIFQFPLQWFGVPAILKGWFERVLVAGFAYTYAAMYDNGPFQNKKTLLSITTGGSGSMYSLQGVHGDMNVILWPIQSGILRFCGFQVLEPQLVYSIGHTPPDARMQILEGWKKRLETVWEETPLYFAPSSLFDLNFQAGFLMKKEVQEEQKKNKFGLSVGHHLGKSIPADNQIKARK

In general, inhibition refers to how much of the control response was suppressed. In the case of `CC1=C(O)C(=O)C[C@@]2(C)[C@H]1CC[C@@]1(CO)c3cocc3CC[C@@H]12`, the ED50 in assay [1] is over 50 µM. The inhibition entry in assay [2] and in assay [4] was “inactive” in each case. In assay [3], this molecule returned an inhibition at 50 µM of under 50%.
On to `C[C@]12CC(=O)OC[C@@](C)(C(=O)O)[C@@H]1CC[C@@]1(CO)c3cocc3CC[C@@H]12`, for which the ED50 in assay [1] was over 50 µM. The inhibition entry in assay [2] and in assay [4] was “inactive” throughout. For the same molecule, the inhibition at 50 µM in assay [3] was under 50%.
The IC50 is the concentration that inhibits the measured activity by half. Read a high IC50 as a need for much substance. `CC1=C(O)C(=O)C[C@]2(C)[C@H]3CCc4cocc4[C@]3(CO)CCC12O` (some centres not stated): the ED50 in assay [1] was over 50 µM. Also, the inhibition entry in assay [2] and in assay [4] was “inactive” in each case. This molecule also showed an IC50 in assay [5] of 34.4 µM. In assay [6], this molecule showed a CD of 11.2 µM.
For the molecule `CC1=C(O)C(=O)C[C@@]2(C)[C@H]1CC[C@@]1(CO)c3cnccc3C(=O)C[C@@H]12`, the ED50 in assay [1] is over 50 µM. In addition, the inhibition result in assay [2] and in assay [4] was “inactive” throughout. The inhibition at 50 µM in assay [3] was under 50%.

The record behind these values is ChEMBL document CHEMBL3351822, “Spongiapyridine and related spongians isolated from an Indonesian Spongia sp” (J Nat Prod, 2014).
